Measured values as given in ChEMBL document CHEMBL1671623, “Identification and biochemical characterization of small-molecule inhibitors of west nile virus serine protease by a high-throughput screen” (Antimicrob Agents Chemother, 2008).
The source made the active and inactive calls. The rule behind the calls is not given here. Peptide text beside a SMILES is read from it. * marks the point of attachment. AMC = Cc1cc(=O)oc2cc(N*)ccc12; Boc = CC(C)(C)OC(=O)*

How the values were obtained:
[1] = test system: West Nile virus; assay: Inhibition of West Nile virus EG101 NS2BH/NS3 serine protease after 15 mins using Z-Val-Lys-Arg-MNA substrate assessed as increase in apparent Km/apparent Vmax ratio of substrate by Sigma plot
Procedure, shortened: (§1)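 Steady-state kinetics with purified NS2BH/NS3 protease. Enzyme preincubated 15 min at room temperature with inhibitor at 0, 1.5, 2.5, 5 or 10 µM. Substrate then added at eight concentrations (10–400 µM) for 15 min. AMC or MNA fluorescence converted to rate via a standard curve. Kmapp/Vmaxapp and 1/Vmaxapp plotted against inhibitor concentration; Ki from kinetic fitting; repeated three times.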

[2] = Inhibition of Dengue virus 2 New Guinea C NS2BH/NS3 serine protease after 15 mins by spectrofluorometer in presence of Boc-Gly-Arg-Arg-AMC; design: species or system dengue virus type 2
Procedure, shortened: (§2)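 His-tagged NS2BH/NS3 complex expressed in E. coli and purified by Talon affinity and Sephadex G-75. 67 nM protease preincubated 15 min at room temperature with 50 µM inhibitor in 200 mM Tris-HCl pH 9.5, 6 mM NaCl, 30% glycerol. Substrate added at 100 µM final (Boc-GKR-AMC for WNV, Boc-GRR-AMC for DENV2) for 15 min. AMC fluorescence read at ex 390/em 465 nm. Activity expressed as percent of no-inhibitor control; triplicate.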

[3] = test system: Vero; assay: (§3) Cytotoxicity against African green monkey Vero cells after 24 hrs by Cell Titer-Glo assay; assay type: cell-based; conditions: chlorocebus sabaeus, vero, 24 h
Procedure, shortened: (§4)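 Vero cells seeded at 5,000 cells/well and grown 24 h at 37°C, 5% CO2. Compound added in triplicate in DMEM with 10% FBS and incubated a further 24 h. Viability read by CellTiter-Glo luminescence. Cytotoxicity expressed relative to no-compound wells; CC50 taken from the dose curve; two independent experiments.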

[4] = Inhibition of West Nile virus EG101 NS2BH/NS3 serine protease after 15 mins using Boc-Gly-Lys-Arg-AMC substrate by spectrofluorometry; procedure, shortened: as §2
[5] = Inhibition of protease activity of trypsin using Z-Gly-Pro-Arg-pNA substrate
Procedure, shortened: (§5)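 Trypsin (67 nM) or factor Xa (25 nM) preincubated 15 min at room temperature with 50 µM inhibitor in 200 mM Tris-HCl pH 9.5, 6 mM NaCl, 30% glycerol. Substrate added at 100 µM for 15 min: Z-Gly-Pro-Arg-pNA for trypsin, read by absorbance at 405 nm; Boc-Ile-Glu-Gly-Arg-AMC for factor Xa, read by fluorescence. Aprotinin as positive control; triplicate.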

[6] = Selectivity index, ratio of CC50 for African green monkey Vero cells to EC50 for West Nile virus EG101; assay type: toxicity, cell-based; conditions: read-out: Selectivity Index
[7] = test system: West Nile virus; assay: Antiviral activity against West Nile virus EG101 infected in Vero cells assessed as inhibition of viral replication measured 72 hrs post infection by luciferase reporter gene assay; assay type: functional, organism-based
Procedure, shortened: (§6)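 Vero cells pretreated 30 min with twofold serial dilutions of inhibitor in MEM with 10% FBS and 1% penicillin-streptomycin. Then infected with WNV reporter virus particles carrying a Renilla luciferase subgenomic replicon (approx. 1 x 10^4 RVPs, MOI 0.5 to 1.0). Lysates assayed for luciferase. EC50 from variable-slope sigmoidal nonlinear regression; triplicate.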

[8] = as §3; assay type: cell-based; conditions: chlorocebus sabaeus, Vero cells; procedure, shortened: as §4
[9] = test system: West Nile virus; assay: Antiviral activity against West Nile virus EG101 infected in Vero cells assessed as inhibition of viral replication measured 24 hrs post infection by luciferase reporter gene assay; assay type: functional, organism-based; procedure, shortened: as §6
[10] = test system: West Nile virus; assay: Antiviral activity against West Nile virus EG101 infected in Vero cells assessed as inhibition of viral replication measured 48 hrs post infection by luciferase reporter gene assay; assay type: functional, organism-based; procedure, shortened: as §6
[11] = test system: West Nile virus; assay: Inhibition of West Nile virus EG101 NS2BH/NS3 serine protease after 15 mins using Boc-Gly-Lys-Arg-AMC substrate assessed as increase in apparent Km/apparent Vmax ratio of substrate by Sigma plot; procedure, shortened: as §1
[12] = molecular target: Coagulation factor X (Homo sapiens) (UniProt P00742); assay: Inhibition of protease activity of factor 10a using Boc-Ile-Glu-Gly-Arg-AMC substrate; procedure, shortened: as §5
Sequence of Coagulation factor X (Homo sapiens) (P00742 41-179 limits assumed): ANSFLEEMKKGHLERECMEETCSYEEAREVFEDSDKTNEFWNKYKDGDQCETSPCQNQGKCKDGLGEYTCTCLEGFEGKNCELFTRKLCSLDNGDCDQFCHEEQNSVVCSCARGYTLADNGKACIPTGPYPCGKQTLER
Sequence of Coagulation factor X (Homo sapiens) (P00742 235-488 limits assumed): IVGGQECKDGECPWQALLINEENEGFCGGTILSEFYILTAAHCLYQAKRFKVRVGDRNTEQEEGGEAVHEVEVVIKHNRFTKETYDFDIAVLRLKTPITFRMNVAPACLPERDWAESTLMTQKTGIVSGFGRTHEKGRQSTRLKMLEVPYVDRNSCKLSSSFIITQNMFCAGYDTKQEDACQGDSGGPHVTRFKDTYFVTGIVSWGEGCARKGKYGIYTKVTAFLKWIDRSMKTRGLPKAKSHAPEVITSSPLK

Q: For Cc1cc(=O)oc2cc(NC(=O)[C@H](CCCNC(=N)N)NC(=O)[C@H](CCCCN)NC(=O)CNC(=O)OC(C)(C)C)ccc12 (Boc-Gly-Lys-Arg-{AMC}), which Km [1] is on record?
A: 737 µM

Q: Which Ki [2] does the source give for COc1cccc(C(NC(=O)c2ccccc2)c2ccc3cccnc3c2O)c1 (configuration not stated) here?
A: 28.6 µM

Q: And the Activity [3]?
A: Toxic

Q: What about the Ki [4] of the same compound?
A: 3.2 µM

Q: With Oc1ccccc1C(Nc1nccs1)c1ccc2cccnc2c1O (configuration not stated) as the compound, how does the inhibition [1] read?
A: Active

Q: And the Ki [2]?
A: 30.2 µM

Q: What about the inhibition [5] of the same compound?
A: inactive

Q: And the selectivity ratio [6]?
A: 100

Q: And the inhibition [7]?
A: Active

Q: What about the CC50 at 24 h [8] of the same compound?
A: 140 µM

Q: What about the inhibition [9] of the same compound?
A: Active

Q: And the EC50 [10]?
A: 1.4 µM

Q: What about the Ki [4] of the same compound?
A: 3.4 µM

Q: What about the inhibition [11] of the same compound?
A: Active

Q: And the inhibition [12]?
A: inactive

Q: With CCn1c(SCC(=O)c2ccccc2)nc2ccccc2c1=O as the compound, how does the Ki [2] read?
A: 17 µM

Q: And the Ki [4]?
A: 37.3 µM
